# Assay results: ChEMBL document CHEMBL3352065, “Greensporones: resorcylic acid lactones from an aquatic Halenospora sp” (J Nat Prod, 2014)
# Activity calls are given as the source filed them. The rule behind the calls is not given here.
# Key:
# TAK1/TAB1 (Homo sapiens) = TAK1/TAB1 (Homo sapiens) (UniProt Q15750+O43318); assay: Inhibition of Tak1-TAB1 (unknown origin) assessed as enzyme activity by Kinase-Glo Plus luminescence kinase assay; assay type: protein-complex assay
# MDA-MB-435 [1] = assay: Cytotoxicity against human MDA-MB-435 cells assessed as cell viability after 72 hrs; assay type: functional, cell-based; conditions: MDA-MB-435, 72 h
# Outline: (§1)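 ATCC lines grown in RPMI 1640 with 10% FBS, penicillin and streptomycin at 37 °C, 5% CO2. Log-phase cells were trypsinized, washed twice, seeded at 5000/well and incubated overnight. Compound was added from DMSO at 20, 4, 0.8, 0.16 and 0.032 μM (0.5% DMSO final) for 72 h at 37 °C. Viable cells were read by commercial absorbance assay. IC50 is growth inhibition to 50% of DMSO control.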
# HT-29 [2] = assay: Cytotoxicity against human HT-29 cells assessed as cell viability after 72 hrs; assay type: functional, cell-based; conditions: HT-29, 72 h; outline: as §1
# MDA-MB-435 [3] = assay: Cytotoxicity against human MDA-MB-435 cells assessed as cell viability at 1 nM after 72 hrs; assay type: functional; conditions: MDA-MB-435, 72 h, read-out: Activity
# Outline: (§2)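 Vinblastine was the positive control, at 10 nM in HT-29 and 1 nM in MDA-MB-435 cells. Cells were seeded at 5000/well, incubated overnight, then exposed for 72 h at 37 °C in 5% CO2. Viability was read by absorbance assay of viable cells and expressed as % viable cells.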
# HT-29 [4] = assay: Cytotoxicity against human HT-29 cells assessed as cell viability at 10 nM after 72 hrs; assay type: functional; conditions: HT-29, 72 h, read-out: Activity; outline: as §2
SMILES,inhibition (TAK1/TAB1 (Homo sapiens)),IC50 (MDA-MB-435 [1]) [µM],IC50 (HT-29 [2]) [µM],viability at 0.001 µM (MDA-MB-435 [3]) [%],viability at 0.01 µM (HT-29 [4]) [%]
COc1cc(O)c(Cl)c2c1C(=O)O[C@@H](C)CC[C@@H](O)CC/C=C\C(=O)C2,inactive,,,,
COc1cc(O)c(Cl)c2c1C(=O)O[C@@H](C)CCC(=O)CC/C=C/C(=O)C2,inactive,14.1,> 20,,
CC[C@]1(O)C[C@@H]2CN(CCc3c([nH]c4ccccc34)[C@@](C(=O)OC)(c3cc4c(cc3OC)N(C)[C@H]3[C@@](O)(C(=O)OC)[C@H](OC(C)=O)[C@]5(CC)C=CCN6CC[C@]43[C@@H]65)C2)C1 [VINBLASTINE],,,,21,44
COc1cc(O)c(Cl)c2c1C(=O)O[C@@H](C)CCC(=O)CC/C=C\C(=O)C2,inactive,,,,
COc1cc(O)cc2c1C(=O)O[C@@H](C)CC[C@@H](O)CC/C=C/C(=O)C2,inactive,11.2,25.4,,
C[C@H]1CCCCC/C=C/C(=O)Cc2cc(O)cc(O)c2C(=O)O1,inactive,14.5,13.8,,

# Now from value to compound, other results behind:
inhibition (TAK1/TAB1 (Homo sapiens)),SMILES,IC50 (MDA-MB-435 [1]) [µM],IC50 (HT-29 [2]) [µM],viability at 0.001 µM (MDA-MB-435 [3]) [%],viability at 0.01 µM (HT-29 [4]) [%]
inactive,COc1cc(O)cc2c1C(=O)O[C@@H](C)CCCCCCCC(=O)C2,,,,
inactive,COc1cc(O)c(Cl)c2c1C(=O)O[C@@H](C)CCC(=O)CCCCC(=O)C2,,,,
inactive,COc1cc(O)cc2c1C(=O)O[C@@H](C)CC[C@H]1CC[C@@H](CC(=O)C2)O1,,,,
inactive,COc1cc(O)cc2c1C(=O)O[C@@H](C)CCCCC/C=C/C(=O)C2,2.9,7.5,,
inactive,COc1cc(O)cc2c1C(=O)O[C@@H](C)CCC(=O)CC/C=C/C(=O)C2,14.1,> 20,,
inactive,COc1cc(O)c(Cl)c2c1C(=O)O[C@@H](C)CC[C@@H](O)CCCCC(=O)C2,,,,
inactive,COc1cc(O)cc2c1C(=O)O[C@@H](C)CC[C@H]1CC[C@H](CC(=O)C2)O1,,,,
